SR-BI uptake up: enhances SR-BI lipid uptake from DiI-HDL. CHO ldlA[mSR-BI] cells, DiI-HDL uptake fluorescence, 3 h; 100 = double the neutral-control signal. activation, % at 12.5 µM. actives 0.096% (n = 320,000). AID 504775;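 active = mean replicate activation of at least 60% and every replicate at or above 60%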;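 note: 0% = median plate neutral-control signal and 100% = twice that signal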
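Material: SR-BI-overexpressing, LDLR-lacking CHO cells | Dosing: Single compound concentration, delivered by pin transfer | Probe or stimulus: Labelled HDL, 10 µg/mL | Signal: Bottom-read cell fluorescence after medium removal, ex 550/em 595 nm | Schedule: 3 h, 37 °C | Evaluation: HDL uptake via cellular fluorescence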
FID counter: fluorescent intercalator displacement, NS3 helicase counter-screen; DNA fluorescent intercalator displacement, fluorescence; inhibition, % at 7.9 µM; actives 0.17% (n = 290,000); in the data active = inhibition above about 37%;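 note: 0% = vehicle and 100% = reference compound; higher means more ethidium bromide displaced from hairpin DNA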
ANO1 block: mouse TMEM16A channel inhibition, primary screen. Q8BHY3. HEK293 TMEM16A/YFP iodide influx fluorescence, ionomycin. normalized B-score (activity score, 25-100; higher = stronger inhibition) at 10 µM. actives 1.2% (n = 310,000). AID 588511;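 active = ratio plate-corrected score three or more library SD toward inhibition, starting fluorescence score within five deviations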;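 note: score derived from kinetic fluorescence span divided by baseline fluorescence per well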
SR-BI HDL uptake: blocks mouse SR-BI lipid uptake from DiI-HDL; Q61009; ldlA[mSR-BI] CHO cells, DiI-HDL uptake fluorescence, 3 h; inhibition, % at 12.5 µM; actives 0.96% (n = 320,000); AID 488896;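 active = mean replicate inhibition of at least 70% and a set share of replicates each scoring 70 or more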;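 note: 0% = median of neutral control wells and 100% = median of positive control wells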
Target sequence (Q61009 whole entry, looked up): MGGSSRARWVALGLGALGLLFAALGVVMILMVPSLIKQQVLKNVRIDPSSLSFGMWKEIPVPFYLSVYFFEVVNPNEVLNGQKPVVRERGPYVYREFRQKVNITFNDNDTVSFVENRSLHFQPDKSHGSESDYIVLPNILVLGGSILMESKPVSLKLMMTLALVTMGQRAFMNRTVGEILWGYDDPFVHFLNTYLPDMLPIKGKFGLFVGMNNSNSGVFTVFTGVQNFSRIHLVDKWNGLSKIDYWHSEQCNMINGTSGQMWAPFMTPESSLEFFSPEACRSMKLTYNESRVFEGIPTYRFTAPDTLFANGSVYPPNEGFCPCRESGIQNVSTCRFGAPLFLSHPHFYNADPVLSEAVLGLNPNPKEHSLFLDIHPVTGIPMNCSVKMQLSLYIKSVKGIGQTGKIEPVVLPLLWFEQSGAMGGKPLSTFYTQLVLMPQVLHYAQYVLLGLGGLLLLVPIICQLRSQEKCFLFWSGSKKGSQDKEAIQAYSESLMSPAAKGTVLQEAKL
Kir21 block: blocks the mouse Kir2.1 inward-rectifier potassium channel. P35561. AID 1672. B-score at 10 µM. HEK293-Kir2.1, FluxOR thallium flux fluorescence; active compounds read low. actives 0.85% (n = 310,000);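 active = fluorescence ratio B-score at or below minus 3 SD of library scores, with starting-brightness B-score within 2 SD, cut at about -4.2 in these data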;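 note: channel flux triggered by added potassium and thallium sulfate stimulus; B-score of peak minus minimum fluorescence over baseline after thallium stimulus; more negative B-score means stronger Kir2.1 block with less thallium influx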
ANO1 activ: mouse TMEM16A channel activation, primary screen; Q8BHY3; HEK293 TMEM16A/YFP-H148Q/I152L, iodide quench fluorescence; active compounds read low; B-score at 10 µM; actives 0.3% (n = 340,000);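 active = fluorescence-ratio B-score plate-corrected deviation score at least 3 library SD below zero, with starting fluorescence score within 5 deviations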;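 note: channel opened by trigger with iodide after compound preincubation; score built on the fluorescence ratio of max minus min over baseline; more negative score means more quench and so TMEM16A activation or potentiation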
TMEM16A reconf: reconfirmed blocker of mouse TMEM16A calcium-activated chloride channel; actives 39% (n = 2,300); HEK293 TMEM16A/YFP-H148Q, iodide quench fluorescence; ionomycin added to raise cell calcium; shares compounds with ANO1 block; AID 652189; inhibition, % at 10 µM;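 active = mean duplicate percent inhibition, scaled so buffer wells are 0 and the reference blocker 100, over three buffer SD above buffer mean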
HEK293 Ca mobil: alters calcium mobilization in TMEM16A HEK293 cells, counter-screen. shares compounds with ANO1 block. TMEM16A/YFP HEK293, Fluo4 calcium mobilization. calcium response (% of ionomycin), % at 10 µM. actives 2% (n = 2,300). AID 652231;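 active = duplicate-averaged calcium signal over 20% of the ionomycin maximum, relative to buffer baseline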;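 note: each well's signal is peak minus trough fluorescence divided by its pre-addition baseline; 0% = buffer wells and 100% = ionomycin wells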
YFP-HEK293 quench: counter-screen for TMEM16A inhibitors: effect in parental YFP-HEK293 cells; shares compounds with ANO1 block; iodide YFP quench, ionomycin; YFP ratio F(max-min)/F0 at 10 µM; 2,300 tested, under 10 active; AID 652233;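 active = yellow fluorescent protein signal ratio exceeding the buffer control mean by over 5 SD of those controls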;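 note: ratio is mean of duplicate wells from kinetic YFP trace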
ClC-1 rat inh: selectivity of TMEM16A inhibitors: inhibition of rat ClC-1 chloride channel; shares compounds with ANO1 block; CHO ClC-1-YFP, iodide influx fluorescence quench; iodide control reads 0, buffer control 100; ratio percent, % at 10 µM; 2,300 tested, under 10 active;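 active = duplicate-mean ratio percent above the mean of iodide-only control wells, which defines zero, plus 5 of their SD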;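 note: higher percent means stronger block of ClC-1 iodide influx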
* marks the source's active call; other numbers are inactive results; i = inactive; / = no result given. A selection: hits, their analogues and other compounds. The true share with any hit is near 3%.

SMILES | SR-BI uptake up | FID counter | ANO1 block | SR-BI HDL uptake | Kir21 block | ANO1 activ | TMEM16A reconf | HEK293 Ca mobil | YFP-HEK293 quench | ClC-1 rat inh
Nc1c(C(=O)N/N=C/c2cccnc2)oc2nc(-c3ccccc3)cc(-c3ccco3)c12 | -10.7 | -12.7 | i | 10.7 | 1.16 | i | i | i | -1.12 | 1.0
CCCCOC(=O)C1=C(C)Nc2ncnn2C1c1ccc(OCC)c(OC)c1 (stereo unspecified) | 17.1 | -13.0 | 25* | -17.1 | 0.78 | i | i | i | -1.07 | -0.5
N#CCSc1nnc(COc2ccccc2)n1-c1ccccc1 | 4.9 | -8.9 | 25* | -4.9 | -0.06 | i | i | i | -1.08 | 5.5
COc1ccccc1-c1nnc(SCC(=O)Nc2nc(-c3ccccc3)cs2)n1C | -49.3 | -19.0 | 100* | 49.3 | 0.05 | i | 18.0%* | i | -0.795 | 3.0
NC(=O)c1ccsc1NC(=O)COC(=O)Cc1cccc2ccccc12 | 8.6 | -9.9 | 25* | -8.6 | 0.69 | i | 45.0%* | i | -0.722 | -12.5
CCN(CC)S(=O)(=O)c1cccc(C(=O)N/N=C/c2ccccc2OCC(=O)O)c1 | 1.0 | -38.7 | i | -1.0 | 0.22 | i | / | / | / | /
FC(F)C(F)(F)c1cc(-c2ccc(Cl)cc2)n[nH]1 | / | -4.9 | 100* | / | 1.07 | i | 97.0%* | i | -0.938 | -27.5
Oc1ccccc1-c1nc(NCc2ccccc2)c2ccccc2n1 | -39.4 | -0.9 | i | 39.4 | 1.06 | i | / | / | / | /
CCSC1=C(C#N)C(c2ccc(C)o2)CC(=O)N1 (stereo unspecified) | 6.8 | -8.2 | i | -6.8 | -0.72 | i | / | / | / | /
CC(C)S(=O)(=O)c1csc(NC(=O)Nc2cccc([N+](=O)[O-])c2)c1Cl | -42.3 | -0.8 | i | 42.3 | -0.62 | i | / | / | / | /
Cc1ccc(-c2csc(NC(=O)CSc3nc(C)cs3)n2)cc1 | -6.9 | -16.2 | 25* | 6.9 | -0.57 | i | i | i | -0.428 | 13.5
COc1ccc(-c2cc(C(=O)NCCc3ccc(S(N)(=O)=O)cc3)c3ccccc3n2)cc1 | -56.2 | -16.3 | i | 56.2 | 0.69 | i | / | / | / | /
Oc1ccccc1N1CCN(CC(O)COC2CCCc3ccccc32)CC1 (stereo unspecified) | / | 5.6 | i | / | 0.12 | i | / | / | / | /
COc1ccc(-c2csc3nc(-c4cccnc4)nc(Cl)c23)cc1OC | -40.1 | -24.3 | 25* | 40.1 | 0.08 | i | i | i | -1.2 | -19.0
Cc1csc2ncnc(N3CCN(C(=O)Nc4ccc(OC(F)(F)F)cc4)CC3)c12 | -46.4 | -28.9 | 100* | 46.4 | 0.81 | i | 16.5%* | i | -1.48 | -11.5
Cc1cc(C)n(C(=O)c2ccc(S(=O)(=O)NCC3CCCO3)cc2)n1 (stereo unspecified) | 9.0 | -3.4 | i | -9.0 | 0.98 | i | i | i | -1.2 | -7.0
COc1ccc(NC(=O)N2CCCC2)cc1OC | 22.9 | 0.2 | 25* | -22.9 | 0.16 | i | i | i | -1.12 | -7.0
O=C1Nc2ccc(Br)cc2C1(O)c1ccccc1 (stereo unspecified) | 19.3 | -9.3 | i | -19.3 | -0.24 | i | / | / | / | /
Cc1ccc(NC(=O)CNc2cccc(S(=O)(=O)N3CCCC3)c2)cc1F | -7.4 | / | 25* | 7.4 | -0.39 | i | 22.5%* | i | -0.88 | -9.5
COCCNC(=O)c1ccc2c(=O)n(Cc3ccco3)c(SCC(=O)NC3CCCCC3)nc2c1 | -2.4 | -3.9 | i | 2.4 | 0.01 | i | i | i | -1.02 | -5.5

Assay outcomes from PubChem BioAssay.
